Results as given in ChEMBL document CHEMBL4823301, “Synthesis of acyclic nucleoside phosphonates targeting flavin-dependent thymidylate synthase in Mycobacterium tuberculosis” (Bioorg Med Chem, 2021).
Calls of active or inactive are those of the source. No cut-off for these calls is given here.

Legend:
[1] = target: T1, Flavin-dependent thymidylate synthase (Mycobacterium tuberculosis) (UniProt P9WG57); assay: Inhibition of Mycobacterium tuberculosis H37Rv ThyX expressed in Escherichia coli BL21(DE3) using 100 uM dUMP as substrate in absence of FAD cofactor at 200 uM incubated for 10 mins prior to the injection of NADPH and measured upto 20 mins by NADPH oxidase based spectrophotometric analysis; conditions: time 30.0 min
T1 sequence (whole entry): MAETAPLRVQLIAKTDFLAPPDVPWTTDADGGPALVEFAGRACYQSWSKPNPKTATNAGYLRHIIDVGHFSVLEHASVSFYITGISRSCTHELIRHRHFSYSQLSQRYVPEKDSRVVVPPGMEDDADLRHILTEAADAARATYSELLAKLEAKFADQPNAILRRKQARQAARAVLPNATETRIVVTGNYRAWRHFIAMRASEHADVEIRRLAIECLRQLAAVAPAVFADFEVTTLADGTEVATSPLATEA

[2] = target: T1, Flavin-dependent thymidylate synthase (Mycobacterium tuberculosis); assay: (§1) Inhibition of Mycobacterium tuberculosis H37Rv ThyX expressed in Escherichia coli BL21(DE3) using 10 uM dUMP as substrate in presence of FAD cofactor at 200 uM incubated for 10 mins prior to the injection of NADPH and measured upto 20 mins by NADPH oxidase based spectrophotometric analysis; conditions: time 30.0 min
[3] = target: T1, Flavin-dependent thymidylate synthase (Mycobacterium tuberculosis); assay: as §1, with “using 100” for “using 10”, “analysis relative to control” for “analysis”; conditions: time 30.0 min
Procedure, shortened: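 Mtb ThyX from E. coli BL21(DE3)/pLysS carrying pET24d, purified and stored at −20 °C, with a FAD:ThyX ratio of 1:3. Compound was preincubated 10 min at 25 °C. Injected NADPH started the reaction, and A340 fall was read up to 20 min. Duplicates; % inhibition = (1−Vi/Vo)×100 from initial rates.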

[4] = Inhibition of flavin-dependent thymidylate synthetase (unknown origin); set-up: species or system Bacteria

| Structure (SMILES) | inhibition [1] | inhibition [2] | inhibition [3] | Ki [4] |
| --- | --- | --- | --- | --- |
| CCCCCCNC(=O)NCC#Cc1ccc2c(=O)[nH]c(=O)n(CC=CCP(=O)(O)O)c2c1 | inactive | inactive | 31.8% |  |
| CCCCCCCC(=O)NCC#Cc1ccc2c(=O)[nH]c(=O)n(CC=CCP(=O)(O)O)c2c1 | inactive | inactive | 14.9% |  |
| O=C1c2ccccc2C(=O)C(c2ccco2)C1O (configuration not stated) |  |  |  | 28 nM |
| O=c1[nH]c(=O)n(CC=CCP(=O)(O)O)c2ccccc12 | inactive | inactive | 15.8% |  |
| CCCCCCNC(=O)NCC#Cc1cn(CC=CCP(=O)(O)O)c(=O)[nH]c1=O | inactive | inactive | 0% |  |
| CCCCCCCC(=O)NCC#Cc1cn(CC=CCP(=O)(O)O)c(=O)[nH]c1=O | inactive | inactive | 0% |  |
| O=c1[nH]c(=O)n(CC=CCP(=O)(O)O)cc1Cc1ccccc1 | inactive | inactive | 23.7% |  |
| COc1ccc2c(=O)[nH]c(=O)n(CC=CCP(=O)(O)O)c2c1 | inactive | inactive | 26.4% |  |
| Cc1ccc2c(c1)c(=O)[nH]c(=O)n2CC=CCP(=O)(O)O | inactive | inactive | 26.2% |  |
| O=C(Cc1ccccc1)NCC#Cc1ccc2c(=O)[nH]c(=O)n(CC=CCP(=O)(O)O)c2c1 | inactive | inactive | 14.7% |  |
| CCCCCCNC(=O)NCC#Cc1ccc2c(c1)c(=O)[nH]c(=O)n2CC=CCP(=O)(O)O | inactive | inactive | 14.9% |  |
| CCCCCCCC(=O)NCC#Cc1ccc2c(c1)c(=O)[nH]c(=O)n2CC=CCP(=O)(O)O | inactive | inactive | 0% |  |
| O=C(Cc1ccccc1)NCC#Cc1ccc2c(c1)c(=O)[nH]c(=O)n2CC=CCP(=O)(O)O | inactive | inactive | 0% |  |
